Series [1] deals with Acinetobacter baumannii. Description: Induction of membrane permeabilization in colistin-resistant Acinetobacter baumannii isolate 3942 at 60 uM measured after 1 hr by SYTO-9/propidium iodide staining based fluorescence assay relative to control. Type of series: functional. The procedure, abridged: (§1)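 Cells were grown overnight in CAMHB at 37°C, diluted 1:10 and grown 4 h more to an OD600 of ~0.3. They were pelleted, washed with sterile water and resuspended at 1/10 volume in water containing compound. After 1 h at 37°C with shaking, cells were washed and stained with SYTO-9/propidium iodide (1:1, 3 μL/mL) for 15 min at RT. Emission was read at 530 and 645 nm (excitation 485 nm), and the green/red ratio was expressed as % of the untreated control.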

The subject of series [2] is Acinetobacter baumannii. The series can be described thus: Potentiation of colistin-induced antimicrobial activity against colistin-resistant Acinetobacter baumannii 4106 assessed as fold reduction in colistin MIC at 60 uM after 18 hrs by broth microdilution assay. Type of series: functional. The gist of the method:
(§2)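 Checkerboard-style resensitization following adapted CLSI broth microdilution. Bacteria were grown 4–6 h in CAMHB and subcultured to 5×10^5 CFU/mL. Adjuvant was added from DMSO stock and held constant while colistin was serially diluted in the dosed subculture. Plates were incubated stationary at 37°C for 18 h, then MICs were read. Fold reduction was taken relative to the colistin MIC without adjuvant.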

Series [3] deals with Klebsiella pneumoniae. The series can be described thus: Potentiation of colistin-induced antimicrobial activity against colistin-resistant Klebsiella pneumoniae B9 assessed as fold reduction in colistin MIC at 60 uM after 18 hrs by broth microdilution assay. Type of series: functional. The gist of the method: as §2
In series [4] the test system is Klebsiella pneumoniae. The series can be described thus: Induction of membrane permeabilization in colistin-resistant Klebsiella pneumoniae isolate C3 at 60 uM measured after 1 hr by SYTO-9/propidium iodide staining based fluorescence assay relative to control. Type of series: functional. The gist of the method:
as §1

The test system of series [5] is Acinetobacter baumannii. The series can be described thus: Potentiation of colistin-induced antimicrobial activity against colistin-resistant Acinetobacter baumannii ATCC 17978 expressing mcr1 gene assessed as fold reduction in colistin MIC at 60 uM after 18 hrs by broth microdilution assay. The series is classed as functional. The gist of the method:
as §2

Series [6] has as its system Escherichia coli. The series can be described thus: Potentiation of colistin-induced antimicrobial activity against colistin-resistant Escherichia coli ATCC 25922 expressing mcr1 gene assessed as fold reduction in colistin MIC at 60 uM after 18 hrs by broth microdilution assay. Type of series: functional. The procedure, abridged:
as §2
In general terms: In broth dilution the organism is exposed to a series of concentrations in liquid medium.

Series [7] is described as follows: Hemolytic activity in sheep erythrocytes assessed as hemolysis at 100 uM incubated for 1 hr under shaking condition by UV-spectrophotometry. Type of series: ADME, cell-based, Ovis aries, Erythrocyte. To be noted: read-out: Activity. The procedure, abridged: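 Washed sheep erythrocytes (defibrinated blood spun, resuspended in PBS three times) diluted 10-fold in PBS containing compound from DMSO stock. DMSO negative control (0% lysis), 1% Triton X100 positive control (100% lysis). 1 h at 37°C with shaking, then spun 10 min at 10,000 rpm and supernatant diluted 1:40 in distilled water.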

Series [8] relates to Klebsiella pneumoniae. Description: Toxicity in Klebsiella pneumoniae B9 after 18 hrs by broth microdilution assay. Type of series: organism-based. The procedure, abridged:
(§3)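 Single-agent MIC per CLSI broth microdilution. Cells from a 4–6 h culture in cation-adjusted Mueller-Hinton broth adjusted to 5 ×10^5 CFU/mL. Compound (DMSO stock) added to 200 μM top concentration and twofold serially diluted six times, with an untreated control row. Plates sealed and incubated stationary at 37°C for 18 h before MIC read.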

In series [9] the test system is Escherichia coli. The series can be described thus: Toxicity in Escherichia coli ATCC 25922 after 18 hrs by broth microdilution assay. Type of series: organism-based. The following applies: in vitro. The procedure, abridged:
as §3

Series [10] relates to Acinetobacter baumannii. Description: Toxicity in Acinetobacter baumannii ATCC 17978 expressing mcr1 gene after 18 hrs by broth microdilution assay. Type of series: organism-based. The procedure, abridged:
as §3

Series [11] concerns Acinetobacter baumannii. Description: Toxicity in Acinetobacter baumannii 4106 after 18 hrs by broth microdilution assay. Type of series: organism-based. The following applies: in vitro. The gist of the method: as §3

The source made the active and inactive calls. The calls are words filed in the database; no cut-off is given here.

In the case of `CCCCn1cc(CCNC(=O)c2cc(Br)c(Br)[nH]2)c2ccccc21`, the result in the series on Acinetobacter baumannii [1] and in the series on Klebsiella pneumoniae [4] was inactive. Moreover, the “fold change (FC)” value with Acinetobacter baumannii [2], in the series with Klebsiella pneumoniae [3], in the series on Acinetobacter baumannii [5] and in the series on Escherichia coli [6] was 0 each time. The hemolysis at 1 h, 100 µM in [7] is < 1%. Also, the MIC in the series with Klebsiella pneumoniae [8], in the series with Escherichia coli [9], in the series with Acinetobacter baumannii [10] and with Acinetobacter baumannii [11] was > 200 µM in each case.

The values are drawn from ChEMBL document CHEMBL4392827, “Tryptamine derivatives disarm colistin resistance in polymyxin-resistant gram-negative bacteria” (Bioorg Med Chem, 2019).
